Screens from PubChem.
Shown are actives, neighbours in structure and some others; about 3.9% of the full set was active somewhere.
tim10-1 inh = tim10-1 yeast growth inhibition; actives 2.2% (n = 330,000); inhibition, % at 20 µM; S. cerevisiae tim10-1 ts strain growth, BacTiter-Glo, 24 h;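 active means inhibition of at least 40%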;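 further: mutant grown at 25 °C; 0% = DMSO wells with yeast and 100% = wells holding no yeast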
UPR CHOP act = activators of apoptotic arm of unfolded protein response (CHOP) | actives 0.34% (n = 330,000) | CHO-CHOP luciferase reporter, UPR activation, luminescence; percent of tunicamycin response over DMSO baseline | activation, % at 10 µM | AID 449763;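 active means at 10 µM dose, activation of 40% or more, normalized to positive control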;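 further: 100% = tunicamycin at 10 µg/mL and 0% = DMSO alone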
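assay system = CHO CHOP reporter cells | amount = 500 CHO-CHOP cells per well | buffer or medium = F12 with 10% FBS | incubation = 16-18 h cell attachment, then 6 h compound exposure, 37 °C | detection = luminescence read with Steady-Glo | read-out = percent activation relative to tunicamycin control | controls = tunicamycin high control, DMSO low control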
tim23-1 inh = growth inhibitors of tim23-1 mutant yeast. actives 1.3% (n = 330,000). inhibition, % at 20 µM. S. cerevisiae tim23-1 growth, BacTiter-Glo luminescence, 24 h;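 active means growth inhibition of the mutant yeast at or above 50%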;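 further: temperature-sensitive mutant grown at 25 °C; plate controls were DMSO-treated mutant yeast for no effect and medium wells lacking yeast for full effect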
TIM10 inh = inhibits growth of TIM10 yeast strain; S. cerevisiae TIM10 strain growth, BacTiter-Glo luminescence, 24 h; inhibition, % at 10 µM; actives 1.4% (n = 330,000);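 active means inhibition of 40% or more at the single tested concentration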;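 further: wild-type TIM10 isogenic control strain grown at permissive 25 °C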
UPR XBP1 act = adaptive UPR (XBP1) activation | AID 463104 | actives 0.33% (n = 330,000) | CHO-XBP1 luciferase reporter, IRE1-XBP1 UPR activation, luminescence; percent of tunicamycin response, DMSO as zero | activation, % at 20 µM;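 active means versus positive control, 20 µM dose yields 30% or more activation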;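 further: 100% = tunicamycin at 10 µg/mL and 0% = DMSO only wells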
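Test system: CHO-XBP1 luciferase reporter cells | Buffer or medium: Serum-containing F12 medium, 10% FBS | Schedule: 6 h compound exposure at 37 °C, 5% CO2 | Detection: Steady-Glo luciferase glow luminescence, 10 min after reagent addition | Read-out basis: Activation, % of tunicamycin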
tim10-1 confirm = confirmation of tim10-1 mutant yeast growth inhibitors; S. cerevisiae tim10-1 ts strain growth, BacTiter-Glo, 24 h; actives 56% (n = 7,400); inhibition, % at 20 µM; shares compounds with tim10-1 inh;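 active means inhibition of yeast growth at or above a set limit in either of two repeat tests at 20 µM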;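 further: tim10-1 mutant grown at permissive 25 °C to find synthetic lethal compounds; 0% = DMSO yeast wells and 100% = medium wells without yeast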
An asterisk follows results filed as active.

How did COC(=O)c1ccc2nc(NC(=O)C(C)(C)C)sc2c1 do in these assays?
tim10-1 inh: 42.2*; UPR CHOP act: -5.4; tim23-1 inh: 46.4; TIM10 inh: 35.2; UPR XBP1 act: -5.5; tim10-1 confirm: 35.0*

What do the screens show for `CCC(=O)N1CCN(c2ccccc2NC(=S)NC(=O)c2cccc([N+](=O)[O-])c2)CC1`?
tim10-1 inh: 33.4; UPR CHOP act: -3.0; tim23-1 inh: 17.8; TIM10 inh: 19.0; UPR XBP1 act: -6.2

Results for O=C(NC1CCCC1)C(c1cccnc1)N(C(=O)c1csnn1)c1ccccc1 (configuration not stated) ?
tim10-1 inh: -7.9; UPR CHOP act: 0.8; tim23-1 inh: 2.9; TIM10 inh: 11.6; UPR XBP1 act: -1.1

Results for O=C(c1cc(COc2ccc(F)cc2Cl)on1)N1CCN(c2cnccn2)CC1 ?
tim10-1 inh: 50.5*; UPR CHOP act: 1.0; tim23-1 inh: 47.4; TIM10 inh: 34.4; UPR XBP1 act: -5.4; tim10-1 confirm: 47.5*

Results for COc1ccc(CNC(=O)CCNS(=O)(=O)c2ccc(NC(C)=O)cc2)cc1OC ?
tim10-1 inh: -7.5; UPR CHOP act: -0.9; tim23-1 inh: -3.3; TIM10 inh: -4.2; UPR XBP1 act: -2.9

What do the screens show for `Cc1ccc(C)c(NC(=O)C2CCN(C(=O)c3cccs3)CC2)c1`?
tim10-1 inh: -16.4; UPR CHOP act: 0.1; tim23-1 inh: -1.6; TIM10 inh: -16.5; UPR XBP1 act: -2.6

Results for COc1ccc(/C=N/n2c(=O)[nH]c3c([nH]c4ccc(Br)cc43)c2=O)cc1CN1CCOCC1 ?
tim10-1 inh: 18.9; UPR CHOP act: -1.3; tim23-1 inh: 9.6; TIM10 inh: 0.0; UPR XBP1 act: -3.1

How did COc1cc2ccccc2cc1C(=O)N(CCN(C)C)c1nc2c(C)cccc2s1 do in these assays?
tim10-1 inh: 55.9*; UPR CHOP act: -0.4; tim23-1 inh: 28.4; TIM10 inh: 32.4; UPR XBP1 act: -4.9; tim10-1 confirm: 19.5

Results for COc1cc2ccccc2cc1C(=O)N(CCN(C)C)c1nc2ccc(C)cc2s1 ?
tim10-1 inh: 42.2*; UPR CHOP act: 3.7; tim23-1 inh: 19.5; TIM10 inh: 31.9; UPR XBP1 act: -2.3; tim10-1 confirm: 13.7

What do the screens show for `CCC1(CC)NC(=O)N(CC(=O)OCC(=O)c2ccccc2OC)C1=O`?
tim10-1 inh: 0.9; UPR CHOP act: 0.3; tim23-1 inh: -9.1; TIM10 inh: 0.3; UPR XBP1 act: 0.5

Results for CN(C)Cc1nc2c(c(=O)[nH]1)C(C)(C)Cc1ccccc1-2 ?
tim10-1 inh: 15.0; UPR CHOP act: -3.6; tim23-1 inh: 17.7; TIM10 inh: -9.1; UPR XBP1 act: 0.4

Results for COc1ccccc1-c1cc(C(=O)N2CCN(c3ccccc3OC)CC2)no1 ?
tim10-1 inh: 48.4*; UPR CHOP act: -1.1; tim23-1 inh: 40.5; TIM10 inh: 36.8; UPR XBP1 act: -1.0; tim10-1 confirm: 32.5*

What do the screens show for `Cc1ccc(N2CSC3=C(C#N)C(c4cccs4)CC(=O)N3C2)cc1` (configuration not stated)?
tim10-1 inh: 40.2*; UPR CHOP act: 0.2; tim23-1 inh: 16.2; TIM10 inh: 0.0; UPR XBP1 act: 3.2; tim10-1 confirm: -0.1

What do the screens show for `Cc1cccc(-c2onc3ccc(C(=O)/C=C/N(C)C)cc23)c1`?
tim10-1 inh: 48.1*; UPR CHOP act: 0.9; tim23-1 inh: 26.9; TIM10 inh: 11.9; UPR XBP1 act: -2.0; tim10-1 confirm: 27.9

What do the screens show for `COc1ccc(C(=O)Oc2ccc3c(c2)OCO3)cc1OC`?
tim10-1 inh: 41.9*; UPR CHOP act: 2.2; tim23-1 inh: 17.5; TIM10 inh: 11.2; UPR XBP1 act: -2.9; tim10-1 confirm: 29.6

Results for C=CC[n+]1c(-c2ccc(C)cc2)csc1Nc1c(C)n(C)n(-c2ccccc2)c1=O ?
tim10-1 inh: 40.6*; UPR CHOP act: -1.5; tim23-1 inh: 38.8; TIM10 inh: 29.9; UPR XBP1 act: -1.8; tim10-1 confirm: 24.2

Results for CCOc1ccc(S(=O)(=O)N/N=C(\C)c2ccc3c(c2)OCO3)cc1 ?
tim10-1 inh: 16.4; UPR CHOP act: -0.1; tim23-1 inh: 27.4; TIM10 inh: 7.5; UPR XBP1 act: -6.7
